Entries after “also recorded” stand apart in the source; their conditions may differ. Values belong to the molecule of their own block, whether it stands above or below them.
Tests used:
Format in all cases: biochemical
ERAP2^N [1] = biological target: T1, ERAP2^N (Homo sapiens, UniProt Q6P179, K392N); experiment: R-AMC hydrolysis / Michaelis-Menten analysis by ERAP2^N
ERAP2^K [2] = biological target: T2, ERAP2^K (Homo sapiens, UniProt Q6P179); experiment: R-AMC hydrolysis / Michaelis-Menten analysis by ERAP2^K
T2 sequence (Q6P179 whole entry): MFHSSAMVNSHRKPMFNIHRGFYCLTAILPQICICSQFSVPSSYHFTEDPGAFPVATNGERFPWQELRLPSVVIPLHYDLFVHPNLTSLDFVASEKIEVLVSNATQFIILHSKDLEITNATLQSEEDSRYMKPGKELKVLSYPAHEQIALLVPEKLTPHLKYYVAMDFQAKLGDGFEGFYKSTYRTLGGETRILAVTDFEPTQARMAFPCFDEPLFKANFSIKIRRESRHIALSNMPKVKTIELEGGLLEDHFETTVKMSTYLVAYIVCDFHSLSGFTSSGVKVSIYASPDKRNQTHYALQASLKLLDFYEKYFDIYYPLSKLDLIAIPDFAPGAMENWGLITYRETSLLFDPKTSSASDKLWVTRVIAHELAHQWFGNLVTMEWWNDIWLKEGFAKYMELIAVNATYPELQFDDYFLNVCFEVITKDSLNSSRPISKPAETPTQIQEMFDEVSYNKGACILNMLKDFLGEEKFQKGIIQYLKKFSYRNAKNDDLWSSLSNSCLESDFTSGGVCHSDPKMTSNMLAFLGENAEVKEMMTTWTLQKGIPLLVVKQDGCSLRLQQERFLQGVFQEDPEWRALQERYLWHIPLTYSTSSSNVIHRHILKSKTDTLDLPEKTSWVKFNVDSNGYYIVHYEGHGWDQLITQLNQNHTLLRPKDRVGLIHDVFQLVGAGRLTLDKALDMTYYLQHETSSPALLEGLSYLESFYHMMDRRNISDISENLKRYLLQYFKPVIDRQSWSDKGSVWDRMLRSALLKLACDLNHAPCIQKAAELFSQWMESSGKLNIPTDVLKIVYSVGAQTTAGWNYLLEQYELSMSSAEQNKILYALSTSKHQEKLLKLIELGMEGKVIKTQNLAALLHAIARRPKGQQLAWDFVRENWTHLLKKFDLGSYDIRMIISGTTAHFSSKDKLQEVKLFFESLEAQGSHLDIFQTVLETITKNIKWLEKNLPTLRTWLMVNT

ERAP2^N [3] = biological target: T1, ERAP2^N; experiment: Trimming of […] by ERAP2 alleles; conditions: ERAP2^N vs ERAP2^K; MS (LTQ Orbitrap), <30% completion
ERAP2^N [4] = biological target: T1, ERAP2^N; experiment: Inhibition of R-AMC hydrolysis by ERAP2^N; conditions: ERAP2^N vs ERAP2^K, Ki values only in Figure 7B
Procedure, shortened: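 His-tagged recombinant human ERAP2 (N392 or K392 form), baculovirus-expressed in Hi5 insect cells, Ni-NTA purified and thawed once before use. R-AMC hydrolysis was tracked against rising inhibitor concentrations by fluorescence (ex 380 nm, em 460 nm) over 5 min, with the slope taken as the rate.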

ERAP2^K [5] = biological target: T2, ERAP2^K; experiment: Peptide trimming by ERAP2^K; conditions: for trimming rate relative to ERAP1: ERAP2^K compared to ERAP1
Procedure, shortened: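 20 μM peptide was incubated with 100 to 4,000ng (7.3 to 293.6nM) ERAP1 or recombinant ERAP2 at 37°C for 15 min to 1 hour in 50mM HEPES pH 7.0, 100mM NaCl. Reactions were stopped with 0.1% TFA, centrifuged, and run on C18 RP-HPLC (5–50% acetonitrile, A220). Initial rates were taken under <30% completion, and enzymes were compared in parallel. Products were identified by peptide controls and MS; epitope destruction was measured from accumulated smaller peptides.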

ERAP2^N [6] = biological target: T1, ERAP2^N; experiment: Peptide trimming by ERAP2^N; conditions: 20 μM precursor; for trimming rates, comparison of alleles: ERAP2^N vs ERAP2^K, 37°C, pH 7.0
[7] = ERAP2^K, Michaelis-Menten analysis
[8] = precursor carrying N-terminal leucine

T1 sequence (Q6P179 whole entry K392N): as the sequence (Q6P179 whole entry) above, with K392N counted along it

Molecule: Cc1cc(=O)oc2cc(NC(=O)[C@@H](N)CCCN=C(N)N)ccc12 [R-AMC, L-Arginyl-7-amido-4-methyl coumarin]
- Km (ERAP2^N [1]; Michaelis-Menten analysis): 30 ± 9 µM
- kcat (ERAP2^N [1]; Michaelis-Menten analysis): 104±9 ×10^−3 sec^−1
- rate of hydrolysis (ERAP2^N [1]; fluorescence ex 380 nm, em 460 nm, 5 min): 78±1 mmol product/mol enzyme sec^−1
- lowering of kcat constant (ERAP2^K [2]; ERAP2^K vs ERAP2^N): about 18 fold
- Km (ERAP2^K [2]; [7]): 17 ± 5 µM
- kcat (ERAP2^K [2]; [7]): 5.8±0.4 ×10^−3 sec^−1
- rate of hydrolysis (ERAP2^K [2]; ERAP2^K, fluorescence ex 380 nm, em 460 nm, 5 min): 4.8±3 mmol/mol sec^−1
- change of substrate affinity between polymorphic states (ERAP2^K [2]; ERAP2^N vs ERAP2^K): less than 2 fold

Molecule: ASRHHAFSFR
- epitope generation rate, fold faster (ERAP2^N [3]): about 2 fold

Molecule: Amastatin
- inhibition of the two ERAP2 alleles (ERAP2^N [4]): nearly identical

- trimming rate relative to ERAP1 (ERAP2^K [5]; [8]): much less efficient
Molecule: LSRHHAFSFR

Molecule: LSRYWAIRTR
- trimming rates, comparison of alleles (ERAP2^N [6]): drastically different
- epitope generation from precursor (ERAP2^K [5]; ERAP2^K, RP-HPLC, 20 μM peptide, 37°C, pH 7.0): essentially failing to produce detectable amounts of mature epitope; also recorded: absence of a visible epitope peak produced by ERAP2^K

Molecule: RSRYWAIRTR
- trimming rates, comparison of alleles (ERAP2^N [6]): almost identical rates by both ERAP2 alleles; also recorded: essentially identical for both alleles

- trimming rate relative to ERAP1 (ERAP2^K [5]; [8]): negligible compared to that of ERAP1
Molecule: SRHHAFSFR
- all three enzymes: epitope generation vs destruction (ERAP2^K [5]; ERAP1, ERAP2^N and ERAP2^K, precursor carrying N-terminal leucine): generated the epitope faster than they destroyed it

Molecule: WLRRYLENGK
- trimming rate difference between alleles (ERAP2^N [6]; ERAP2^N versus ERAP2^K): 165 fold
